Measured values taken from paper PMC6424611 (Journal of molecular biology, 2019).
Where no end group is shown, it is not given here. [ ]: non-standard residue; d: D form. The star is where a group is joined. Biotin = O=C1N[C@H]2[C@H](CS[C@H]2CCCCC(=O)*)N1; TTDS = NCCCOCCOCCOCCCNC(=O)CCC(=O)*; pS = N[C@@H](COP(=O)(O)O)C(=O)O

Assays:
PPP1R9A PDZ = experiment: holdup assay; type: binding, human; details: ~4 μM PDZ; for binding intensity (BI): fraction of PDZ depleted, biotinylated RSK1_725–735, triplicates; for Kd: read-out: KD, estimated, from BI, estimated 17 μM peptide
Outline: (§1)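 Automated holdup against N-terminally biotinylated (TTDS linker) RSK1 725–735 peptides, unphosphorylated and phosphorylated, in triplicate. PDZome v2 clones were codon-optimized and expressed in E. coli, with soluble lysate adjusted to ~4 μM. BI is the PDZ fraction depleted from the fluid phase.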

MAGI2-2 PDZ = MAGI2-2 PDZ (Homo sapiens, UniProt Q86UL8); experiment: holdup assay; type: binding; details: ~4 μM PDZ; for binding intensity (BI): fraction of PDZ depleted, biotinylated RSK1_725–735, triplicates; for Kd: read-out: KD, estimated, from BI, estimated 17 μM peptide
Outline: as §1

SNX27 PDZ = SNX27 PDZ (Homo sapiens, UniProt Q96L92); experiment: holdup assay; type: binding; details: ~4 μM PDZ; for binding intensity (BI): fraction of PDZ depleted, biotinylated RSK1_725–735, triplicates
PDZRN4-1 PDZ = target: T1, PDZRN4-1 PDZ (Homo sapiens, UniProt Q6ZMN7); experiment: holdup assay; type: binding; details: fraction of PDZ depleted; ~4 μM PDZ; biotinylated RSK1_725–735; triplicates
T1 sequence (Q6ZMN7 224-314 limits assumed): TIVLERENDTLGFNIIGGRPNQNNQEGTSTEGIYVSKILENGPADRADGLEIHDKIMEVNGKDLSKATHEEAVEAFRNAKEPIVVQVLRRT
Outline: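 Automated holdup in triplicate measured biotinylated (N-terminal TTDS linker) RSK1 725–735 peptides, unphosphorylated or phosphorylated, against E. coli-expressed PDZome v2 domains. Soluble lysate was adjusted to ~4 μM, giving 255 domains for the unphosphorylated and 252 for the phosphorylated peptide. Binding intensity (BI) is the fraction of PDZ depleted from the fluid phase. BI 0.2 was the high-confidence threshold.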

SYNJ2BP PDZ [1] = target: T2, SYNJ2BP PDZ (Homo sapiens, UniProt P57105); experiment: holdup assay; type: binding; details: ~4 μM PDZ; for binding intensity (BI): fraction of PDZ depleted, biotinylated RSK1_725–735, triplicates
T2 sequence (P57105 13-100 limits assumed): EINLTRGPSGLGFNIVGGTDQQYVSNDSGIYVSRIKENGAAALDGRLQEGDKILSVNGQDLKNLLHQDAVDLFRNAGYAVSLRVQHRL
Outline: as §1

PDZD7-3 PDZ = target: T3, PDZD7-3 PDZ (Homo sapiens, UniProt Q9H5P4); experiment: holdup assay; type: binding; details: ~4 μM PDZ; for binding intensity (BI): fraction of PDZ depleted, biotinylated RSK1_725–735, triplicates; for Kd: read-out: KD, estimated, from BI, estimated 17 μM peptide
T3 sequence (Q9H5P4 862-934 limits assumed): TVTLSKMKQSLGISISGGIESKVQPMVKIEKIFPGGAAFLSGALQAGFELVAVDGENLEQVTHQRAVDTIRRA
Outline: as §1

RHPN1 PDZ = experiment: holdup assay, updated analysis; type: binding, human; details: weak partner; automated computational protocol
Outline: (§2)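 The same triplicate holdup datasets (biotinylated RSK1 725–735, unphosphorylated and phosphorylated, vs ~4 μM PDZome lysates) were re-analysed with an updated automated computational protocol. This gave alternative BI values, reported as supplemental values alongside the conventional analysis.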

SHANK3 PDZ = experiment: holdup assay; type: binding, human; details: ~4 μM PDZ; for binding intensity (BI): fraction of PDZ depleted, biotinylated RSK1_725–735, triplicates; for Kd: read-out: KD, estimated, from BI, estimated 17 μM peptide
Outline: as §1

MAST1 PDZ = target: T4, MAST1 PDZ (Homo sapiens, UniProt Q9Y2H9); experiment: holdup assay; type: binding; details: ~4 μM PDZ; for binding intensity (BI): fraction of PDZ depleted, biotinylated RSK1_725–735, triplicates; for Kd: read-out: KD, estimated, from BI, estimated 17 μM peptide
T4 sequence (Q9Y2H9 967-1055 limits assumed): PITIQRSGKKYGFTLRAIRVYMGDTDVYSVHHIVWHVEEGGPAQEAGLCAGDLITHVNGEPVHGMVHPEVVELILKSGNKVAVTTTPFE
Outline: as §1

SYNJ2BP PDZ [2] = target: T2, SYNJ2BP PDZ; experiment: competitive fluorescence polarization; type: binding; details: summary of high-throughput SPR and competitive FP
LIMK2 PDZ = experiment: holdup assay; type: binding, human; details: ~4 μM PDZ; for binding intensity (BI): fraction of PDZ depleted, biotinylated RSK1_725–735, triplicates; for Kd: read-out: KD, estimated, from BI, estimated 17 μM peptide
Outline: as §1

MPDZ-10 PDZ = experiment: holdup assay, updated analysis; type: binding, human; details: weak partner; automated computational protocol
Outline: as §2

DFNB31-3 PDZ = experiment: holdup assay; type: binding, human; details: ~4 μM PDZ; for binding intensity (BI): fraction of PDZ depleted, biotinylated RSK1_725–735, triplicates; for Kd: read-out: KD, estimated, from BI, estimated 17 μM peptide
Outline: as §1

DLG3 PDZ = experiment: holdup assay, updated analysis; type: binding, human; details: weak partner; automated computational protocol
Outline: as §2

LIN7A PDZ = experiment: holdup assay, updated analysis; type: binding, human; details: weak partner; automated computational protocol
Outline: as §2

PDZRN3–2 PDZ = experiment: holdup assay, updated analysis; type: binding, human; details: weak partner; automated computational protocol
Outline: as §2

[3] = read-out: KD, estimated, from BI, estimated 17 μM peptide

Sequence of MAGI2-2 PDZ (Q86UL8 426-510 limits assumed): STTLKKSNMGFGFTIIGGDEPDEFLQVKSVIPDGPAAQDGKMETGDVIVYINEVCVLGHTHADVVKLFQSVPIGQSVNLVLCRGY

unphosphorylated RSK1 peptide: C-terminal RSK1 PBM peptide; RSK1_725–735 (holdup, SPR), RSK1_729–735 (direct FP), RSK1_683–735 (competitive FP) ({Biotin-TTDS}-RRVRKLPSTTL)
binding intensity (BI) (PPP1R9A PDZ): 0.00 ± 0.02
Kd (PPP1R9A PDZ): > 100 µM
binding intensity (BI) (MAGI2-2 PDZ): 0.42 ± 0.01
Kd (MAGI2-2 PDZ): 21.2 µM
binding intensity (BI) (SNX27 PDZ): 0.08 ± 0.07
Kd (SNX27 PDZ; [3]): > 100 µM
binding intensity (BI) (PDZRN4-1 PDZ): 0.51 ± 0.02
binding intensity (BI) (SYNJ2BP PDZ [1]): 0.26 ± 0.07
Kd (SYNJ2BP PDZ [1]; [3]): 45.4 µM
binding intensity (BI) (PDZD7-3 PDZ): 0.60 ±0.03
Kd (PDZD7-3 PDZ): 9.7 µM
interaction partner by updated analysis (RHPN1 PDZ): new interaction partners
binding intensity (BI) (SHANK3 PDZ): 0.27 ± 0.03
Kd (SHANK3 PDZ): 43 µM
binding intensity (BI) (MAST1 PDZ): 0.57 ± 0.01
Kd (MAST1 PDZ): 11.1 µM
dissociation constant (SYNJ2BP PDZ [2]): no interaction was detectable
binding intensity (BI) (LIMK2 PDZ): 0.01 ± 0.06
Kd (LIMK2 PDZ): > 100 µM
interaction partner by updated analysis (MPDZ-10 PDZ): new interaction partners
binding intensity (BI) (DFNB31-3 PDZ): 0.23 ± 0.04
Kd (DFNB31-3 PDZ): 53.8 µM

phosphorylated RSK1 peptide: RSK1 C-terminal PBM peptide phosphorylated at position −3; same constructs as the unphosphorylated ({Biotin-TTDS}-RRVRKLP[pS]TTL)
binding intensity (BI) (PPP1R9A PDZ): 0.33 ± 0.02
Kd (PPP1R9A PDZ): 31.8 µM
binding intensity (BI) (MAGI2-2 PDZ): 0.23 ± 0.03
Kd (MAGI2-2 PDZ): 53.8 µM
interaction partner by updated analysis (DLG3 PDZ): new partners
binding intensity (BI) (SNX27 PDZ): 0.47 ± 0.02
interaction partner by updated analysis (LIN7A PDZ): new partners
binding intensity (BI) (PDZRN4-1 PDZ): 0.54 ± 0.03
binding intensity (BI) (SYNJ2BP PDZ [1]): 0.54 ± 0.03
binding intensity (BI) (PDZD7-3 PDZ): 0.15 ± 0.03
Kd (PDZD7-3 PDZ): 92.9 µM
binding intensity (BI) (SHANK3 PDZ): 0.07 ± 0.01
Kd (SHANK3 PDZ): > 100 µM
binding intensity (BI) (MAST1 PDZ): 0.08 ± 0.03
Kd (MAST1 PDZ): > 100 µM
interaction partner by updated analysis (PDZRN3–2 PDZ): new partners
binding intensity (BI) (LIMK2 PDZ): 0.22 ± 0.07
Kd (LIMK2 PDZ): 57.2 µM
binding intensity (BI) (DFNB31-3 PDZ): −0.01 ± 0.02
Kd (DFNB31-3 PDZ): > 100 µM
